ChEMBL document CHEMBL1240415, “Design, synthesis and antimicrobial activities of some new quinoline derivatives carrying 1,2,3-triazole moiety” (2010)
≈ marks a conversion by molar mass, not a printed value.

Columns and labels:
Type in all cases: functional
Talaromyces marneffei = assay: Antifungal activity against recultured Penicillium marneffei after 3 to 4 days by serial plate dilution method; conditions: for MIC: Talaromyces marneffei
Outline: (§1)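 Sabouraud agar made from peptone, glucose and agar in water, pH 5.7. Fungal spores suspended in normal saline and used to lawn the plates, which were dried 1 h at 37 °C. Wells punched and compounds added in DMSO, with a DMSO solvent control. Triplicate plates held at 37 °C for 3–4 days. Read-out is inhibition zone diameter.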

Candida albicans = assay: Antifungal activity against Candida albicans after 3 to 4 days by serial plate dilution method; conditions: for MIC: Candida albicans; outline: as §1
[1] = tested on: Trichophyton mentagrophytes; assay: Antifungal activity against recultured Trichophyton mentagrophytes after 3 to 4 days by serial plate dilution method; conditions: for MIC: Trichophyton mentagrophytes; outline: as §1
Pseudomonas aeruginosa = assay: Antibacterial activity against Pseudomonas aeruginosa ATCC 27853 after 3 to 4 days by serial plate dilution method; conditions: for MIC: Pseudomonas aeruginosa, ATCC 27853
Outline: (§2)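 Serial dilutions in Mueller-Hinton broth in tubes, pH adjusted to 5.0 with phosphate buffer. Inoculated with a standardized bacterial suspension and incubated 16–18 h at 37 °C. MIC is the lowest concentration with no visible growth, tested over 6.25–100 µg/mL. Zones come from an agar well diffusion assay: compounds in DMSO are added to wells in seeded agar, DMSO control, triplicate plates, 37 °C for 3–4 days, inhibition zone diameter in mm.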

Klebsiella pneumoniae = assay: Antibacterial activity against recultured Klebsiella pneumoniae after 3 to 4 days by serial plate dilution method; conditions: for MIC: Klebsiella pneumoniae; outline: as §2
Aspergillus flavus = assay: Antifungal activity against Aspergillus flavus NCIM 524 after 3 to 4 days by serial plate dilution method; conditions: for MIC: Aspergillus flavus, NCIM 524; outline: as §1
Staphylococcus aureus = assay: Antibacterial activity against Staphylococcus aureus ATTC 25923 after 3 to 4 days by serial plate dilution method; conditions: for MIC: Staphylococcus aureus, ATTC 25923; outline: as §2
Streptococcus pyogenes = assay: Antibacterial activity against Streptococcus pyogenes after 3 to 4 days by serial plate dilution method; conditions: for MIC: Streptococcus pyogenes; outline: as §2
Escherichia coli = assay: Antibacterial activity against Escherichia coli ATTC 25922 after 3 to 4 days by serial plate dilution method; conditions: for MIC: Escherichia coli, ATTC 25922; outline: as §2
Aspergillus fumigatus = assay: Antifungal activity against Aspergillus fumigatus NCIM 902 after 3 to 4 days by serial plate dilution method; conditions: for MIC: Aspergillus fumigatus, NCIM 902; outline: as §1

| MIC (Talaromyces marneffei) | MIC (Candida albicans) | MIC [1] | MIC (Pseudomonas aeruginosa) | MIC (Klebsiella pneumoniae) | MIC (Aspergillus flavus) | MIC (Staphylococcus aureus) | MIC (Streptococcus pyogenes) | MIC (Escherichia coli) | MIC (Aspergillus fumigatus) | Compound | diameter of the inhibition zone (DIZ) (Talaromyces marneffei) | diameter of the inhibition zone (DIZ) (Candida albicans) | diameter of the inhibition zone (DIZ) [1] | diameter of the inhibition zone (DIZ) (Pseudomonas aeruginosa) | diameter of the inhibition zone (DIZ) (Klebsiella pneumoniae) | diameter of the inhibition zone (DIZ) (Aspergillus flavus) | diameter of the inhibition zone (DIZ) (Staphylococcus aureus) | diameter of the inhibition zone (DIZ) (Streptococcus pyogenes) | diameter of the inhibition zone (DIZ) (Escherichia coli) | diameter of the inhibition zone (DIZ) (Aspergillus fumigatus) |
| --- | --- | --- | --- | --- | --- | --- | --- | --- | --- | --- | --- | --- | --- | --- | --- | --- | --- | --- | --- | --- |
| 12.5 µg/mL (≈ 38.7 µM) | 12.5 µg/mL (≈ 38.7 µM) | 12.5 µg/mL (≈ 38.7 µM) | 12.5 µg/mL (≈ 38.7 µM) | 12.5 µg/mL (≈ 38.7 µM) | 12.5 µg/mL (≈ 38.7 µM) | 12.5 µg/mL (≈ 38.7 µM) | 12.5 µg/mL (≈ 38.7 µM) | 12.5 µg/mL (≈ 38.7 µM) | 12.5 µg/mL (≈ 38.7 µM) | COc1ccc2nc(C)cc(-n3cc(CN4CCCC4)nn3)c2c1 | 10 mm | 10 mm | 12 mm | 12 mm | 11 mm | 11 mm | 10 mm | 11 mm | 10 mm | 10 mm |
| 12.5 µg/mL (≈ 37 µM) | 12.5 µg/mL (≈ 37 µM) | 12.5 µg/mL (≈ 37 µM) | 50 µg/mL (≈ 148 µM) | 50 µg/mL (≈ 148 µM) | 12.5 µg/mL (≈ 37 µM) | 50 µg/mL (≈ 148 µM) | 12.5 µg/mL (≈ 37 µM) | 12.5 µg/mL (≈ 37 µM) | 12.5 µg/mL (≈ 37 µM) | COc1ccc2nc(C)cc(-n3cc(CN4CCCCC4)nn3)c2c1 | 12 mm | 10 mm | 10 mm | <10 mm | <10 mm | 10 mm | <10 mm | 10 mm | 10 mm | 10 mm |
| 6.25 µg/mL (≈ 17.7 µM) | 6.25 µg/mL (≈ 17.7 µM) | 6.25 µg/mL (≈ 17.7 µM) | 6.25 µg/mL (≈ 17.7 µM) | 6.25 µg/mL (≈ 17.7 µM) | 6.25 µg/mL (≈ 17.7 µM) | 6.25 µg/mL (≈ 17.7 µM) | 6.25 µg/mL (≈ 17.7 µM) | 6.25 µg/mL (≈ 17.7 µM) | 6.25 µg/mL (≈ 17.7 µM) | COc1ccc2nc(C)cc(-n3cc(CN4CCN(C)CC4)nn3)c2c1 | 16 mm | 14 mm | 14 mm | 14 mm | 14 mm | 16 mm | 16 mm | 16 mm | 20 mm | 18 mm |
| 6.25 µg/mL (≈ 17.1 µM) | 6.25 µg/mL (≈ 17.1 µM) | 6.25 µg/mL (≈ 17.1 µM) | 6.25 µg/mL (≈ 17.1 µM) | 6.25 µg/mL (≈ 17.1 µM) | 6.25 µg/mL (≈ 17.1 µM) | 6.25 µg/mL (≈ 17.1 µM) | 6.25 µg/mL (≈ 17.1 µM) | 6.25 µg/mL (≈ 17.1 µM) | 6.25 µg/mL (≈ 17.1 µM) | CCN1CCN(Cc2cn(-c3cc(C)nc4ccc(OC)cc34)nn2)CC1 | 18 mm | 12 mm | 12 mm | 12 mm | 16 mm | 16 mm | 18 mm | 12 mm | 18 mm | 14 mm |
| 6.25 µg/mL (≈ 16.4 µM) | 6.25 µg/mL (≈ 16.4 µM) | 6.25 µg/mL (≈ 16.4 µM) | 6.25 µg/mL (≈ 16.4 µM) | 6.25 µg/mL (≈ 16.4 µM) | 6.25 µg/mL (≈ 16.4 µM) | 6.25 µg/mL (≈ 16.4 µM) | 6.25 µg/mL (≈ 16.4 µM) | 6.25 µg/mL (≈ 16.4 µM) | 6.25 µg/mL (≈ 16.4 µM) | COc1ccc2nc(C)cc(-n3cc(CN4CCN(C(C)=O)CC4)nn3)c2c1 | 16 mm | 10 mm | 14 mm | 14 mm | 12 mm | 14 mm | 20 mm | 16 mm | 18 mm | 16 mm |
| 25 µg/mL (≈ 58.3 µM) | 12.5 µg/mL (≈ 29.2 µM) | 12.5 µg/mL (≈ 29.2 µM) | 50 µg/mL (≈ 117 µM) | 50 µg/mL (≈ 117 µM) | 12.5 µg/mL (≈ 29.2 µM) | 50 µg/mL (≈ 117 µM) | 50 µg/mL (≈ 117 µM) | 50 µg/mL (≈ 117 µM) | 12.5 µg/mL (≈ 29.2 µM) | COc1ccc2nc(C)cc(-n3cc(CN4CCN(c5ccc(C)cc5)CC4)nn3)c2c1 | <10 mm | 12 mm | 12 mm | <10 mm | <10 mm | 12 mm | <10 mm | <10 mm | <10 mm | 10 mm |

Further lines, the compound ahead of its results:

| Compound | MIC (Talaromyces marneffei) | MIC (Candida albicans) | MIC [1] | MIC (Pseudomonas aeruginosa) | MIC (Klebsiella pneumoniae) | MIC (Aspergillus flavus) | MIC (Staphylococcus aureus) | MIC (Streptococcus pyogenes) | MIC (Escherichia coli) | MIC (Aspergillus fumigatus) | diameter of the inhibition zone (DIZ) (Talaromyces marneffei) | diameter of the inhibition zone (DIZ) (Candida albicans) | diameter of the inhibition zone (DIZ) [1] | diameter of the inhibition zone (DIZ) (Pseudomonas aeruginosa) | diameter of the inhibition zone (DIZ) (Klebsiella pneumoniae) | diameter of the inhibition zone (DIZ) (Aspergillus flavus) | diameter of the inhibition zone (DIZ) (Staphylococcus aureus) | diameter of the inhibition zone (DIZ) (Streptococcus pyogenes) | diameter of the inhibition zone (DIZ) (Escherichia coli) | diameter of the inhibition zone (DIZ) (Aspergillus fumigatus) |
| --- | --- | --- | --- | --- | --- | --- | --- | --- | --- | --- | --- | --- | --- | --- | --- | --- | --- | --- | --- | --- |
| COc1ccc2nc(C)cc(-n3cc(CN4CCC(c5ccccc5)CC4)nn3)c2c1 | 50 µg/mL (≈ 121 µM) | 50 µg/mL (≈ 121 µM) | 50 µg/mL (≈ 121 µM) | 12.5 µg/mL (≈ 30.2 µM) | 12.5 µg/mL (≈ 30.2 µM) | 50 µg/mL (≈ 121 µM) | 12.5 µg/mL (≈ 30.2 µM) | 12.5 µg/mL (≈ 30.2 µM) | 12.5 µg/mL (≈ 30.2 µM) | 50 µg/mL (≈ 121 µM) | <10 mm | <10 mm | <10 mm | 12 mm | 11 mm | <10 mm | 10 mm | 11 mm | 10 mm | <10 mm |
| COc1ccc2nc(C)cc(-n3cc(CN4CCN(C5CCCCC5)CC4)nn3)c2c1 | 50 µg/mL (≈ 119 µM) | 50 µg/mL (≈ 119 µM) | 50 µg/mL (≈ 119 µM) | 12.5 µg/mL (≈ 29.7 µM) | 12.5 µg/mL (≈ 29.7 µM) | 50 µg/mL (≈ 119 µM) | 12.5 µg/mL (≈ 29.7 µM) | 12.5 µg/mL (≈ 29.7 µM) | 12.5 µg/mL (≈ 29.7 µM) | 50 µg/mL (≈ 119 µM) | <10 mm | <10 mm | <10 mm | 10 mm | 10 mm | <10 mm | 10 mm | 10 mm | 10 mm | <10 mm |
| COc1ccc2nc(C)cc(-n3cc(CN4CCN(c5ccccc5F)CC4)nn3)c2c1 | 6.25 µg/mL (≈ 14.5 µM) | 6.25 µg/mL (≈ 14.5 µM) | 6.25 µg/mL (≈ 14.5 µM) | 6.25 µg/mL (≈ 14.5 µM) | 6.25 µg/mL (≈ 14.5 µM) | 6.25 µg/mL (≈ 14.5 µM) | 12.5 µg/mL (≈ 28.9 µM) | 6.25 µg/mL (≈ 14.5 µM) | 12.5 µg/mL (≈ 28.9 µM) | 6.25 µg/mL (≈ 14.5 µM) | 12 mm | 10 mm | 10 mm | 10 mm | 10 mm | 10 mm | 10 mm | 14 mm | 10 mm | 12 mm |
| COc1ccc2nc(C)cc(-n3cc(CN4CCN(c5ccc(F)cc5)CC4)nn3)c2c1 | 6.25 µg/mL (≈ 14.5 µM) | 6.25 µg/mL (≈ 14.5 µM) | 6.25 µg/mL (≈ 14.5 µM) | 6.25 µg/mL (≈ 14.5 µM) | 6.25 µg/mL (≈ 14.5 µM) | 12.5 µg/mL (≈ 28.9 µM) | 12.5 µg/mL (≈ 28.9 µM) | 12.5 µg/mL (≈ 28.9 µM) | 6.25 µg/mL (≈ 14.5 µM) | 6.25 µg/mL (≈ 14.5 µM) | 12 mm | 12 mm | 10 mm | 10 mm | 12 mm | 10 mm | 11 mm | <10 mm | 12 mm | 14 mm |
| COc1ccc(N2CCN(Cc3cn(-c4cc(C)nc5ccc(OC)cc45)nn3)CC2)cc1 | 6.25 µg/mL (≈ 14.1 µM) | 6.25 µg/mL (≈ 14.1 µM) | 6.25 µg/mL (≈ 14.1 µM) | 6.25 µg/mL (≈ 14.1 µM) | 6.25 µg/mL (≈ 14.1 µM) | 6.25 µg/mL (≈ 14.1 µM) | 6.25 µg/mL (≈ 14.1 µM) | 6.25 µg/mL (≈ 14.1 µM) | 6.25 µg/mL (≈ 14.1 µM) | 6.25 µg/mL (≈ 14.1 µM) | 18 mm | 14 mm | 16 mm | 14 mm | 16 mm | 14 mm | 16 mm | 14 mm | 20 mm | 16 mm |
| COc1ccc(N2CCN(Cc3cn(-c4cc(C)nc5ccc(OC)cc45)nn3)CC2)c(C)c1 | 6.25 µg/mL (≈ 13.6 µM) | 6.25 µg/mL (≈ 13.6 µM) | 6.25 µg/mL (≈ 13.6 µM) | 12.5 µg/mL (≈ 27.3 µM) | 6.25 µg/mL (≈ 13.6 µM) | 6.25 µg/mL (≈ 13.6 µM) | 12.5 µg/mL (≈ 27.3 µM) | 6.25 µg/mL (≈ 13.6 µM) | 12.5 µg/mL (≈ 27.3 µM) | 6.25 µg/mL (≈ 13.6 µM) | 14 mm | 10 mm | 14 mm | 10 mm | 16 mm | 14 mm | 14 mm | 16 mm | 14 mm | 16 mm |
